# Compounds with a hit are over-represented: about 3.8% of the library has one in this group of screens.
# Measles CPE: compounds protecting cells from measles virus cytopathic effect, primary screen, measles RdRp inhibitor project, single point, MLSMR library, absorbance; Measles virus-infected cells, CPE protection; protection (pct of control), % at 4 µM; actives 1.5% (n = 140,000); in the data active means protection mostly above about 24%, no sharp cut-off; inactive means mostly below about 26%
# Yeast life ext: compounds extending yeast replicative lifespan, primary screen, S. cerevisiae, OD615 | S. cerevisiae growth with nicotinamide; deaD strain in restrictive glucose medium | inhibition of the nicotinamide effect, % at 10 µM | actives 0.68% (n = 130,000) | AID 775, 2007;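 active means inhibition above a set limit, placed 3 SD over the median of all compounds, cut at about 26% in these data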;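 further: 0% = nicotinamide-treated wells and 100% = cells grown without nicotinamide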
#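 Material: Modified budding yeast, DeaD strain | Medium: Restrictive glucose medium | Probe or stimulus: 1.5 mM nicotinamide | Dosing: Single dose 10 µM compound, 0.25% DMSO | Times: 48 h at 30 °C | Technique: OD615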
# sdo1 growth: growth rescue of sdo1-depleted yeast, primary screen, S. cerevisiae, bone marrow failure model; S. cerevisiae sdo1-depleted JHY4D growth rescue, OD600 30 h; stronger effect = higher value; pdr5 snq2 efflux-pump mutant strain; AID 817, 2007; actives 0.21% (n = 140,000); z-score at 10 µM;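 active means z-score above 3 at both the 24 hr and the 30 hr optical density reads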;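 further: z-score against mean and SD of all compound wells on the same plate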
# RAM network inh: inhibitors of the yeast RAM network, primary screen, dse1pr::URA3 reporter, 5-FOA selection; actives 1.8% (n = 190,000); S. cerevisiae dse1pr::URA3 reporter, 5-FOA growth OD615, 2 d; analog-sensitive cbk1-as2 kinase mutant strain; AID 868, 2007; inhibition, % at 50 µM;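 active means inhibition above a set limit, 3 SD over mean compound inhibition, cut at about 8.4% in these data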;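 further: 0% = DMSO-only wells with no growth and 100% = 10 µM 1-NA-PP1 full growth; inhibition rescues growth on 5-FOA so higher OD means more RAM inhibition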
# BB579 growth dn: growth inhibitors of yeast BB579 in restrictive medium, primary screen, yeast lifespan-shortening project, S. cerevisiae | OD615, 48 h | inhibition, % at 10 µM | actives 0.51% (n = 140,000);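 active means inhibition above a set limit, 3 SD over the mean compound inhibition, cut at about 44% in these data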
#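 Test system: S. cerevisiae DeaD strain BB579 yeast; Medium: restrictive CSMM-D medium; Compound: one dose, 10 µM compound with 0.25% DMSO; Incubation: 4 h cell preincubation, 48 h compound exposure, 30 °C humidified; Signal: OD at 615 nm; Benchmarks: amphotericin B at 10 µg/mL as positive control.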
# RAM 5-FOA: 5-FOA growth of efflux-deficient control yeast, dose response, counter-screen for RAM network inhibitor project, S. cerevisiae, OD615. shares compounds with RAM network inh. S. cerevisiae efflux-deficient reporter strain, 5-FOA growth OD615, 2 days. max inhibition, %. 1,200 tested, under 10 active. AID 1305, 2008; call rule not given here;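 further: plate controls were vehicle for no effect and reference inhibitor for full effect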
# Active calls of the source: *; nt = not tested or not shown.
SMILES,Measles CPE,Yeast life ext,sdo1 growth,RAM network inh,BB579 growth dn,RAM 5-FOA
O=C(O)CCCCn1c(SCc2ccccc2Cl)nc2ccsc2c1=O,nt,nt,nt,17*,nt,1
N#CCc1ccc(NS(=O)(=O)c2ccc(C3CCCCC3)cc2)cc1,25,0,-0.48,11*,-45,3
COC(=O)c1c(NC(=O)c2ccccc2)sc(Cc2ccccc2)c1C,3,-6,-0.68,12*,-37,6
O=C(NCc1ccc(F)cc1)C1CCN(c2cnccn2)CC1,nt,nt,nt,3,nt,nt
CCOC(=O)c1cc(-c2ccccc2)sc1NC(=O)CSc1nncs1,12,-2,-0.66,7,-13,nt
CCOc1ccc(-n2c(C)nc(O)c2N=Nc2ccccc2)cc1,nt,nt,nt,14*,nt,4
Cc1ccc(S(=O)(=O)n2nc(C)cc2C)cc1,8,-7,0.6,0,-30,nt
Cc1ccccc1OCC(=O)OCC(=O)c1ccc(OCc2ccccc2)cc1,22,6,1.1,12*,-27,4
CC(=O)Nc1ccc(S(=O)(=O)Nc2nc3ccc(C)cc3s2)cc1,3,-4,0.9,4,10,nt
CSc1nc(S(=O)(=O)c2ccccc2)c(Cl)s1,nt,nt,nt,2,nt,nt
O=C(COC(=O)c1cc(Cl)ccc1[N+](=O)[O-])NCc1ccc(Cl)cc1Cl,5,1,-0.83,13*,-66,1
COc1ccc2[nH]c(=O)c(CN(Cc3cccnc3)C(=S)NCC3CCCO3)cc2c1 (stereo not given),nt,nt,nt,2,nt,nt
C=CC[n+]1c(-c2ccc(Cl)cc2Cl)csc1Nc1c(C)n(C)n(-c2ccccc2)c1=O,nt,nt,nt,0,nt,nt
CCOC(=O)c1cc(-c2ccccc2)sc1NC(=O)C(C)OC(=O)c1cccnc1OCC (stereo not given),9,3,1.2,12*,-14,6
COc1cccc(C(=O)/C=C/c2ccc(N3CCCCC3)c([N+](=O)[O-])c2)c1,6,22,-1.1,19*,-48,5
O=C1Nc2ccccc2/C1=N\N=C\C1=C(N2CCOCC2)C(=C\c2ccccc2)/CC1,17,-8,-0.19,13*,-48,5
O=C(CSc1ccc(Br)cc1)Nc1ccccc1Oc1ccccc1,4,2,-0.74,11*,-16,2
CCc1ccc(OCC(=O)N2c3ccccc3CCc3ccccc32)cc1,1,8,-0.33,18*,-44,6
COc1cccc(-c2ccc(C#N)c(OC(=O)c3ccc(Cl)cc3)n2)c1,7,-1,-0.7,0,-33,nt
CCOC(=O)CN(C(=O)CSc1nnc2c(n1)[nH]c1ccccc12)c1ccccc1,18,-5,-0.1,5,-16,nt
CCOC(=O)CCCSc1nc(-c2ccc3c(c2)OCO3)cc(C(F)(F)F)c1C#N,11,5,-0.28,14*,-45,2
Cc1c(NC(=O)Cc2noc3ccccc23)cccc1[N+](=O)[O-],nt,nt,nt,1,nt,nt
O=C(NCCSCc1ccccc1)c1ccc(C2SCC(=O)N2Cc2ccccc2)cc1 (stereo not given),3,-9,-1.4,12*,-25,3
CC(C)CC(c1nnnn1C1CCCCC1)N1CCN(c2ncccn2)CC1 (stereo not given),4,-4,-0.35,-1,-8,nt
O=C(CSc1nc2c(cnn2-c2ccccc2)c(=O)[nH]1)N1N=C(c2cccs2)CC1c1ccc(F)cc1 (stereo not given),6,3,-0.47,12*,-32,5
SMILES,Measles CPE,Yeast life ext,sdo1 growth,RAM network inh,BB579 growth dn,RAM 5-FOA
CCCOC(=O)c1c(NC(=O)/C=C/c2cnn(C)c2C)sc(C(=O)OCC)c1C,3,-12,-1.1,1,-36,nt
Cc1ccc(S(=O)(=O)N2CCOCC2)cc1NC(=O)COc1ncnc2ccccc12,11,4,-0.17,2,-17,nt
Cc1ccccc1OCC(=O)OCC(=O)c1ccc(OC(=O)c2ccccc2)cc1,3,3,1.1,14*,-30,3
Cc1ccc(C(=O)c2ccccc2C(=O)OCC(=O)NCCc2ccc(Cl)cc2Cl)cc1,12,10,-0.51,15*,-73,3
CCCCCCN=CC1=C(O)C(C(=O)OC)C(C)(C)CC1=O (stereo not given),11,5,-1.1,1,-41,nt
CC1CC(C)CN(C(=O)C(C)N(C)CC(=O)Nc2ccc(Cl)cc2)C1 (stereo not given),nt,nt,nt,0,nt,nt
Cc1noc(C)c1COc1cccc(C(=O)Nc2ccc(OCc3ccccc3)cc2)c1,46,-11,-0.98,12*,-36,7
CC12COC3(C(=O)Nc4ccc5ccccc5c4)CC1CCC32C (stereo not given),nt,nt,nt,7,nt,nt
N#Cc1cccc(NC(=O)Cn2c3[n+](c4ccc(C(F)(F)F)cc42)CCCCC3)c1,40,-1,0.31,0,-14,nt
COc1cccc(/C=C/C(=O)OCC(=O)Nc2cc(C(F)(F)F)ccc2Cl)c1,9,4,-0.93,12*,-28,1
CCOC(=O)c1oc2cccc(OCC(O)CNC(C)C)c2c1C (stereo not given),3,-28,0.4,1,2,nt
Cc1ccc(SCCNC(=O)c2ccc(C)c(S(=O)(=O)Nc3cccc(C)c3)c2)cc1,20,0,-0.15,16*,-7,6
C=CCn1c(-c2cccn(Cc3ccc(Cl)cc3)c2=O)n[nH]c1=S,6,5,0.07,13*,-20,9
CNC(=S)NNC(=O)CCn1nc(C)c(Br)c1C,20,-12,0.17,1,-49,nt
O=C(c1cc(COc2ccc(F)cc2F)on1)N1CCCC(c2ccccc2)C1 (stereo not given),nt,nt,nt,6,nt,nt
COc1ccc(OCCC(=O)OCC(=O)Nc2ccc(Br)cc2)cc1,2,-1,0.84,4,-16,nt
COc1ccc2c(c1)Cc1sc(NC(=O)c3ccco3)nc1-2,2,-26,-1.3,5,-44,nt
CCCC(=O)NCCCc1nc2ccccc2n1C,8,-3,0.1,1,1,nt
CCCCc1ccc(NC(=S)Nc2ccc(Cl)c(S(=O)(=O)N(C)C)c2)cc1,4,3,-1.1,16*,-10,6
Cc1ccc(NC(=O)c2cc(S(=O)(=O)NCCC3=CCCCC3)ccc2F)cc1,6,-1,-0.19,16*,-42,4
Cc1oc(-c2cc(Cl)cc(Cl)c2)cc1C(=O)NCCc1ccccc1,4,0,-0.73,13*,-41,3
CCn1c(CCNC(=O)c2ccc(Cl)c(Cl)c2)nnc1SCCOc1ccc(OC)cc1,3,-3,-1.1,16*,-40,1
